Reference: publication PMC6499389 (European journal of medicinal chemistry, 2019)
Like-named read-outs stand apart in the source and are kept apart here.

Experiments:
[1] = biological target: T1, hTopo I (Homo sapiens, UniProt P11387); assay: Relaxation assay for hTopo I; format: biochemical; conditions: for fold lower activity (loss in hTopo I inhibition) than 5a: relative to 5a; for fold lower activity (loss in hTopo I inhibition) than 5a / fold lower activity (loss in hTopo I inhibition) than 217: from relaxation assay IC50; for fold lower activity (loss in hTopo I inhibition) than 217: relative to 217
T1 sequence (P11387 1-765): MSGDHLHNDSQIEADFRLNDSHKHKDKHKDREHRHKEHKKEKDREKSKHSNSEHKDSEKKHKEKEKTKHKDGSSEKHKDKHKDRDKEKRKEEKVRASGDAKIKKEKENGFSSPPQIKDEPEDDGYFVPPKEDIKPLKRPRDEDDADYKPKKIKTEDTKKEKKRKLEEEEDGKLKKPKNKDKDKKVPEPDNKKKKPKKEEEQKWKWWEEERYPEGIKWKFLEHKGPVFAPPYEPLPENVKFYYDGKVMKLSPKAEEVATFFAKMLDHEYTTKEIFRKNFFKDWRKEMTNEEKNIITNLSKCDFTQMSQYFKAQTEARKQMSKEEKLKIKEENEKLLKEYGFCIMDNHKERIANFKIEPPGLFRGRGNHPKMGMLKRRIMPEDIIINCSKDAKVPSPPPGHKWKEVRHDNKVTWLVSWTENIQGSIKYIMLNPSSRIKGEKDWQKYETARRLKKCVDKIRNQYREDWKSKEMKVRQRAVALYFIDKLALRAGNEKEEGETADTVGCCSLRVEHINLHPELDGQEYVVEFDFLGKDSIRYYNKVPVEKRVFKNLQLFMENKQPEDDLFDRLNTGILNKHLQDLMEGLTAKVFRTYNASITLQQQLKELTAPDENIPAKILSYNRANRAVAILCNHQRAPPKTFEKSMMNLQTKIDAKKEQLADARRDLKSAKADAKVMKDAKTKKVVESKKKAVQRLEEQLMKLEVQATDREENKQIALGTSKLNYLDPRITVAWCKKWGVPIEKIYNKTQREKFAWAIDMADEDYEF
Summary of the method: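 Supercoiled pBR322 (0.3 μg) was relaxed by 1 unit of commercial human Topo I. Buffer: 50 mM Tris-HCl pH 7.5, 100 mM NaCl, 10 mM MgCl2, 1 mM DTT, 50 μg/ml BSA, plus varied test compound concentrations. Incubation was 15 min at 37°C, stopped with 25 mM EDTA. Products ran on 1.2% agarose, 2 V/cm, 15 h, TAE, then were ethidium-stained and imaged. IC50 came from band quantification.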

[2] = system: calf thymus DNA (Ct-DNA); conditions: ref Previous studies; cited from earlier work
[3] = system: colon cancer (HT-29) xenograft; conditions: HT-29 xenograft model, mice; cited from earlier work
[4] = system: calf thymus DNA (Ct-DNA); assay: DNA binding assay; conditions: several ratios of DNA to FQ
[5] = system: 27-bp sequence d(CCTTACGTGCATAGTCATTCATGACCG) of dsDNA; assay: DNA binding assay; conditions: compound 25 μM

## O=C(O)c1cn(Cc2ccc(-c3ccccc3)cc2)c2cc(N3C[C@H]4CCNC[C@H]4C3)c(F)cc2c1=O [091/5k, 1-([1,1′-biphenyl]-4-ylmethyl)-6-fluoro-7-((3aS,7aS)-hexahydro-1H-pyrrolo[3,4-c]pyridin-2(3H)-yl)-4-oxo-1,4-dihydroquinoline-3-carboxylic acid]
[1]
  fold lower activity (loss in hTopo I inhibition) than 5a: 4 fold
[1]; relative to C7 N-methyl AMP analog 5f
  fold more active than 5f: ~3 fold

## COc1c(N2CC[C@@H](CN)C2)c(F)cc2c(=O)c(C(=O)O)cn(Cc3ccc(-c4ccc(F)cc4)cc3)c12 [277/7c, (S)-7-(3-(aminomethyl)pyrrolidin-1-yl)-6-fluoro-1-((4′-fluoro-[1,1′-biphenyl]-4-yl)methyl)-8-methoxy-4-oxo-1,4-dihydroquinoline-3-carboxylic acid]
[1]
  fold lower activity (loss in hTopo I inhibition) than 217: 2 fold

## N[C@@H]1CCN(c2cc3c(cc2F)c(=O)c(C(=O)O)cn3Cc2ccc(-c3ccccc3)cc2)C1 [117/5g, (R)-1-([1,1′-biphenyl]-4-ylmethyl)-7-(3-aminopyrrolidin-1-yl)-6-fluoro-4-oxo-1,4-dihydroquinoline-3-carboxylic acid]
[1]
  fold lower activity (loss in hTopo I inhibition) than 5a: 4 fold

## CN[C@@H]1CCN(c2cc3c(cc2F)c(=O)c(C(=O)O)cn3Cc2ccc(-c3ccccc3)cc2)C1 [118/5h, (R)-1-([1,1′-biphenyl]-4-ylmethyl)-6-fluoro-7-(3-(methylamino)pyrrolidin-1-yl)-4-oxo-1,4-dihydroquinoline-3-carboxylic acid]
[1]
  fold lower activity (loss in hTopo I inhibition) than 5a: 2 fold

## COc1c(N2CC[C@@H](CN)C2)c(F)cc2c(=O)c(C(N)=O)cn(Cc3ccc(-c4ccccc4)cc3)c12 [251/3b, (S)-1-([1,1′-biphenyl]-4-ylmethyl)-7-(3-(aminomethyl)pyrrolidin-1-yl)-6-fluoro-8-methoxy-4-oxo-1,4-dihydroquinoline-3-carboxamide]
[1]
  fold lower activity (loss in hTopo I inhibition) than 217: 3- to 7 fold

## CN[C@@H]1CCN(c2c(F)cc3c(=O)c(C(=O)O)cn(Cc4ccc(-c5ccccc5)cc4)c3c2OC)C1 [228/4e, (R)-1-([1,1′-biphenyl]-4-ylmethyl)-6-fluoro-8-methoxy-7-(3-(methylamino)pyrrolidin-1-yl)-4-oxo-1,4-dihydroquinoline-3-carboxylic acid]
[1]
  fold lower activity (loss in hTopo I inhibition) than 217: about 2 fold

## CCn1cc(C(=O)O)c(=O)c2cc(F)c(N3CCNCC3)cc21 [Norfloxacin]
[2]
  bathochromic shift upon addition of Ct-DNA: an observed bathochromic shift
  fluorescence quenching upon addition of Ct-DNA: significant quenching

## CNC(=O)c1cn(Cc2ccc(-c3ccccc3)cc2)c2c(OC)c(N3CC[C@@H](CN)C3)c(F)cc2c1=O [242/3a, (S)-1-([1,1′-biphenyl]-4-ylmethyl)-7-(3-(aminomethyl)pyrrolidin-1-yl)-6-fluoro-8-methoxy-N-methyl-4-oxo-1,4-dihydroquinoline-3-carboxamide]
[1]
  fold lower activity (loss in hTopo I inhibition) than 217: 3- to 7 fold

## COc1c(N2CC[C@@H](N)C2)c(F)cc2c(=O)c(C(=O)O)cn(Cc3ccc(-c4ccccc4)cc3)c12 [226/4d, (R)-1-([1,1′-biphenyl]-4-ylmethyl)-7-(3-aminopyrrolidin-1-yl)-6-fluoro-8-methoxy-4-oxo-1,4-dihydroquinoline-3-carboxylic acid]
[1]
  fold lower activity (loss in hTopo I inhibition) than 217: more than 3 fold

## NC[C@@H]1CCN(c2ccc3c(=O)c(C(=O)O)cn(Cc4ccc(-c5ccccc5)cc4)c3c2)C1 [086B/6a, (S)-1-([1,1′-biphenyl]-4-ylmethyl)-7-(3-(aminomethyl)pyrrolidin-1-yl)-4-oxo-1,4-dihydroquinoline-3-carboxylic acid]
[1]
  fold lower activity (loss in hTopo I inhibition) than 5a: ~4 fold
[1]; relative to 7a as printed
  fold lower activity than its cognate C6-fluorine analog 7a: 4 fold

## O=C(O)c1cn(Cc2ccc(-c3ccccc3)cc2)c2cc(N3CC4CNCC4C3)c(F)cc2c1=O (stereo not drawn) [089/5l, 1-([1,1′-biphenyl]-4-ylmethyl)-6-fluoro-7-(hexahydropyrrolo[3,4-c]pyrrol-2(1H)-yl)-4-oxo-1,4-dihydroquinoline-3-carboxylic acid]
[1]
  fold lower activity (loss in hTopo I inhibition) than 5a: 2 fold

## O=C(O)c1cn(Cc2ccc(-n3cccn3)cc2)c2cc(NC[C@@H]3CCNC3)c(F)cc2c1=O [298B/9e, (R)-1-(4-(1H-pyrazol-1-yl)benzyl)-6-fluoro-4-oxo-7-((pyrrolidin-3-ylmethyl)amino)-1,4-dihydroquinoline-3-carboxylic acid]
[1]
  IC50: > 200 µM

## COc1c(N2CC[C@@H](CN)C2)c(F)cc2c(=O)c(C(=O)O)cn(Cc3cc(-c4ccccc4)no3)c12 [294B/7b, (S)-7-(3-(aminomethyl)pyrrolidin-1-yl)-6-fluoro-8-methoxy-4-oxo-1-((3-phenylisoxazol-5-yl)methyl)-1,4-dihydroquinoline-3-carboxylic acid]
[1]
  fold lower activity (loss in hTopo I inhibition) than 217: ≥ 7 fold

## COc1c(N2CC[C@@H](CN)C2)c(F)cc2c(=O)c(C(=O)O)cn(Cc3ccc4ccccc4c3)c12 [Compound 227]
[3]
  inhibition of proliferation of colon cancer in vivo: exhibited activity but was not as effective as 217

## COc1c(N2CC[C@@H](CN)C2)c(F)cc2c(=O)c(C(=O)O)cn(Cc3ccc(-c4ccccc4)cc3)c12 [Compound 217]
[4]
  fluorescence quenching upon addition of Ct-DNA: Modest fluorescence quenching
[4]; fluoroquinolone 25 μM, Ct-DNA 0 or 400 μM
  bathochromic shift upon addition of Ct-DNA: no bathochromic shift was observed
[5]
  bathochromic shift upon addition of 27-bp dsDNA: a bathochromic shift was not observed
[5]; dsDNA 0–200 μM, n=3
  fluorescence quenching upon addition of 27-bp dsDNA: quenched in a concentration-dependent manner
[3]
  inhibition of proliferation of colon cancer in vivo: inhibited the proliferation of colon cancer in vivo as well as fluorouracil

## O=C(O)c1cn(Cc2ccc(-n3cccn3)cc2)c2cc(N3C[C@H]4CCNC[C@H]4C3)c(F)cc2c1=O [300B/9c, 1-(4-(1H-pyrazol-1-yl)benzyl)-6-fluoro-7-((3aS,7aS)-hexahydro-1H-pyrrolo[3,4-c]pyridin-2(3H)-yl)-4-oxo-1,4-dihydroquinoline-3-carboxylic acid]
[1]; relative to 9a
  fold improvement of hTopo I inhibition compared to 9a: 2 fold

## COc1c(N2CC[C@@H](CN)C2)c(F)cc2c(=O)c(C(=O)O)cn(Cc3ccc(-n4cccn4)cc3)c12 [292B/7a, (S)-1-(4-(1H-pyrazol-1-yl)benzyl)-7-(3-(aminomethyl)pyrrolidin-1-yl)-6-fluoro-8-methoxy-4-oxo-1,4-dihydroquinoline-3-carboxylic acid]
[1]
  fold lower activity (loss in hTopo I inhibition) than 217: ≥ 7 fold
